High-throughput results (PubChem)
UHRF1 MBD2 ctr – blocks human UHRF1 binding to methylated DNA. Q96T88. UHRF1 binding to methylated oligo, TR-FRET. inhibition, % at 4.4 µM. hit rate 0.75% among 370,000. AID 687016; in the data active means inhibition above about 21%;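 further: UHRF1 SRA domain binding a hemimethylated CpG hairpin DNA probe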
Rin1 Abl inh – human Rin1-Abl interaction inhibition | TR-FRET Rin1/Abl binding, biochemical | inhibition, % at 7.35 µM | hit rate 0.4% among 360,000; in the data active means inhibition above about 5%, passing the limit was not always enough
LEDGF integ inh – blocks HIV-1 LEDGF/p75-dependent DNA integration | TR-FRET IN-LEDGF/p75 DNA integration, Eu/Cy5 | inhibition, % at 3.7 µM | hit rate 0.64% among 370,000;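 active means inhibition above the screen-wide mean plus 3 SD, cut at about 13% in these data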;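 further: signal is the Cy5 over europium emission ratio at 671 and 618 nm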
TDP2 inh – TDP2 (human) inhibition, absorbance primary screen | O95551 | recombinant TDP2, T5PNP hydrolysis, p-nitrophenol absorbance 415 nm | inhibition, % at 12.8 µM | hit rate 0.34% among 370,000 | AID 720702;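 active means inhibition above the mean of all tested compounds plus 3 SD, set per campaign, cut at about 25% in these data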
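Test system: human TDP2 enzyme; Input: 120 nM TDP2 per well; Buffer or medium: Mg2+-containing Tris-HCl buffer, pH 7.5; Reagent: 5 mM T5PNP; Dosing: 12.8 µM single point, 1% DMSO; Incubation: reaction 2 h, 37 °C; Detection: p-Nitrophenol epi absorbance; Read-out: % inhibition relative to enzyme-containing and enzyme-free wells; Replicates: single well per compound.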
MBD2 DNA inh – MBD2-methylated oligo binding inhibition; hit rate 0.31% among 370,000; inhibition, % at 4.4 µM; AID 686964; Q9UBB5; TR-FRET, MBD2 binding to methylated oligonucleotide; in the data active means inhibition above about 13%
Target sequence (Q9UBB5 whole entry, looked up): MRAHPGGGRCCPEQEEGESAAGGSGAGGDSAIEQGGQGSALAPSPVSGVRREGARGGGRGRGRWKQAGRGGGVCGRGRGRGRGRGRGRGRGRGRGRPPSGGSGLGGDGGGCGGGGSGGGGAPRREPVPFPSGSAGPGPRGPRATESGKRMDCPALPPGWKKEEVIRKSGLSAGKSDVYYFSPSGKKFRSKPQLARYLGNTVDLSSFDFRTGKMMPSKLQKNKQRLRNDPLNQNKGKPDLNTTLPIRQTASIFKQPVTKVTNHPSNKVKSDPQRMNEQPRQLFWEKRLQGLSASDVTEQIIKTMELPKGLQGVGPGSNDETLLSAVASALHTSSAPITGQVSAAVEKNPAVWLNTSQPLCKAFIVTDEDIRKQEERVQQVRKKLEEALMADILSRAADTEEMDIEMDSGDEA
Rin1-Abl confirm – confirmation of inhibitors of human Rin1-Abl interaction; TR-FRET Rin1-Abl binding, purified proteins; inhibition, % at 7.35 µM; shares compounds with Rin1 Abl inh; hit rate 49% among 1,300
GFP quench – quenches GFP fluorescence, counter-screen for Rin1-Abl inhibitors. shares compounds with Rin1 Abl inh. inhibition, % at 6.75 µM. inhibitors/quenchers counterscreen. hit rate 8.5% among 1,300. AID 602125;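 further: ABL1-eGFP fusion protein alone without its partner RIN1-SBP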
GFP quench dose – counter-screen for Rin1-Abl inhibitors: GFP quenchers, dose response | IC50, µM | shares compounds with Rin1 Abl inh | 230 tested, under 10 active | GFP fluorescence interference/quenching counterscreen; call rule not given here;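 further: ABL1-eGFP fusion protein alone without its RIN1 binding partner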
TDP2 inh conf – human TDP2 inhibition, confirmation | recombinant human TDP2, absorbance read-out | hit rate 22% among 1,100 | shares compounds with TDP2 inh | inhibition, % at 12.8 µM | AID 743263; in the data active means inhibition above about 25%
IN multimer act – activates HIV-1 integrase multimerization in LEDGF counter-screen. shares compounds with LEDGF integ inh. hit rate 17% among 2,000. TR-FRET HIV-1 integrase multimerization, biochemical. AID 1053131. activation, % at 7.7 µM; in the data active means activation above about 8.9%
TR-FRET interf – optically interferes with TR-FRET readout in LEDGF counter-screen; shares compounds with LEDGF integ inh; TR-FRET optical interference counterscreen, HIV-1 IN multimerization; inhibition, % at 7.7 µM; 2,000 tested, under 10 active;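 active means inhibition above the mean over all tested compounds plus 3 SD, which no compound reached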
IN-LEDGF confirm – LEDGF/p75-dependent HIV-1 integration inhibition, confirmation | shares compounds with LEDGF integ inh | TR-FRET LEDGF/p75-dependent HIV-1 integration, biochemical | inhibition, % at 3.7 µM | hit rate 36% among 2,000 | AID 1053136; in the data active means inhibition above about 14%
Of the large screens only hits and unclear results are named; the others gave an inactive call (follow-up assays come after a bar, where shown). Only some compounds are listed: those with a hit (about 1.9% of all), similar ones and a draw of the others. Unless noted, no stated cut-off is given here; in the data, active means inhibition above about 6.5%; inactive means the rest.

CCOC(=O)[C@]12CCCCC/C=C\1N(Cc1ccc(OC)cc1)C(=O)[C@H]2CC(=O)NCc1cccs1	none (no result: Rin1 Abl inh)
C[C@@H](NC(=O)C[C@H]1CC[C@H]2[C@@H](COc3ccc(NC(=O)Nc4ccccc4)cc3C(=O)N2C)O1)c1ccccc1	none (no result: Rin1 Abl inh)
O=[N+]([O-])c1ccc(-c2cnc(SCc3ccccc3Cl)[nH]2)cc1	none
CC1CN(c2ccnc3cc(Cl)ccc23)CCN1C(=O)c1ccc(Cl)cc1 (configuration not stated)	none (no result: Rin1 Abl inh)
COC(=O)C1=C(O)/C(=C\c2ccc(CNS(=O)(=O)c3ccccc3)o2)N=C1C	Rin1 Abl inh 6.0, LEDGF integ inh 23.5 | Rin1-Abl confirm inactive | GFP quench inactive | IN multimer act inactive | TR-FRET interf inactive | IN-LEDGF confirm 18.2
O=C(CCCC(=O)N/N=C\c1ccccn1)N/N=C\c1ccccn1	none
C=CCN1[C@@H](CC(C)C)COc2cc(N3CCSCC3)ccc2S1(=O)=O	none (no result: Rin1 Abl inh)
CCOc1ccc(NC(=S)N2CCN(C/C=C/c3ccccc3)CC2)cc1	none
CC(C)(C)OC(=O)N1CCC[C@@H]1C(=O)N1CCC[C@H]1C(=O)NCc1ccccc1	none (no result: Rin1 Abl inh)
CC(C)(C)C(=O)N1CCC[C@]2(CC[C@H](CCC#N)O2)C1	none (no result: Rin1 Abl inh)
Oc1c(Br)cc(Br)cc1/C=N/Nc1ccc(Cl)nn1	none
CC1=NN(c2ccc(Cl)cc2)C(=O)C1	Rin1 Abl inh 14.3, TDP2 inh 57.6 | Rin1-Abl confirm inactive | GFP quench inactive | TDP2 inh conf inactive
O=C1C=CC(=O)c2c(O)c(N3CCN(CCO)CC3)c(Cl)c(O)c21	Rin1 Abl inh 48, LEDGF integ inh 26 | Rin1-Abl confirm 51 | GFP quench 24 | IN multimer act 91 | TR-FRET interf inactive | IN-LEDGF confirm 78
O=c1cc(-c2ccc(O)c(O)c2)oc2cc(O)c(C3OC(CO)C(O)C(O)C3O)c(O)c12 (configuration not stated)	Rin1 Abl inh 27, LEDGF integ inh 46 | Rin1-Abl confirm 33 | GFP quench 8.9 | IN multimer act 73 | TR-FRET interf inactive | IN-LEDGF confirm 91
COC(=O)C1CCC(CNC(=O)C(Cc2ccc3c(c2)OCO3)NC(C)=O)CC1 (configuration not stated)	none (no result: Rin1 Abl inh)
CC1NC(=O)NC1CCCCCC(=O)Nc1ccc(F)c(Cl)c1 (configuration not stated)	Rin1 Abl inh 85.9, LEDGF integ inh 74.1 | Rin1-Abl confirm 96.8 | GFP quench inactive | GFP quench dose inactive | IN multimer act inactive | TR-FRET interf inactive | IN-LEDGF confirm 91.6
C[n+]1c(-c2ccccc2)cc2c(=Cc3ccccc3)c3ccccc3n21	Rin1 Abl inh 13, LEDGF integ inh 28, TDP2 inh 36 | Rin1-Abl confirm inactive | GFP quench inactive | TDP2 inh conf 47 | IN multimer act inactive | TR-FRET interf inactive | IN-LEDGF confirm 45
Cc1cc(C)nc(NC(=S)N2CCN(c3ncc(C(F)(F)F)cc3Cl)CC2)c1	none (no result: Rin1 Abl inh)
S=C(Nc1cc(Cl)cc(Cl)c1)NC(c1ccccc1)c1ccccc1	none (no result: Rin1 Abl inh)
O=S(=O)(Nc1c(S(=O)(=O)c2ccccc2)c2nc3ccccc3nc2n1C1CCCCC1)c1ccccc1	Rin1 Abl inh 9.8, LEDGF integ inh 33.2, TDP2 inh 88.9 | Rin1-Abl confirm inactive | GFP quench inactive | TDP2 inh conf 84.1
Cc1[nH][nH]c(=O)c1C(c1c(C)[nH][nH]c1=O)c1cn(Cc2ccc(Cl)c(Cl)c2)c2ccccc12	Rin1 Abl inh 14.2, TDP2 inh 44.1 | Rin1-Abl confirm inactive | GFP quench inactive | TDP2 inh conf 27.1
O=C(O)CN1C(=O)/C(=C\c2cc(Br)ccc2OCc2ccc(F)cc2)SC1=S	none
O=C(Cc1csc(N2CCOCC2)n1)N/N=C/c1ccc(O)c(O)c1O	Rin1 Abl inh 30, LEDGF integ inh 55 | Rin1-Abl confirm 28 | GFP quench 9.0 | IN multimer act 44 | TR-FRET interf inactive | IN-LEDGF confirm 60
O=C(O)CCCC[C@@H]1SC[C@@H]2NC(=O)N[C@@H]21	Rin1 Abl inh 83.9, LEDGF integ inh 92.7 | Rin1-Abl confirm 92.9 | GFP quench inactive | GFP quench dose inactive | IN multimer act inactive | TR-FRET interf inactive | IN-LEDGF confirm 95.9
CCN=c1scc(C)n1/N=C/c1ccc(O)c(O)c1O	Rin1 Abl inh 19.6, LEDGF integ inh 51.8 | Rin1-Abl confirm 16.0 | GFP quench 11.9 | IN multimer act 20.4 | TR-FRET interf inactive | IN-LEDGF confirm 36.4
COc1cc(N)c2ncccc2c1Br	Rin1 Abl inh 13, LEDGF integ inh 29, TDP2 inh 76 | Rin1-Abl confirm inactive | GFP quench inactive | TDP2 inh conf 51 | IN multimer act inactive | TR-FRET interf inactive | IN-LEDGF confirm inactive
O=C(CCN1CCN(c2ccccc2)CC1)N/N=C/c1ccc(O)c(O)c1O	UHRF1 MBD2 ctr 27, Rin1 Abl inh 19, LEDGF integ inh 42 | Rin1-Abl confirm 51 | GFP quench 13 | IN multimer act 49 | TR-FRET interf inactive | IN-LEDGF confirm 73
CCc1cccc(NC(=O)CCCCCC2NC(=O)NC2C)c1 (configuration not stated)	Rin1 Abl inh 96.9, LEDGF integ inh 77.1 | Rin1-Abl confirm 99.5 | GFP quench inactive | GFP quench dose inactive | IN multimer act inactive | TR-FRET interf inactive | IN-LEDGF confirm 91.5
